Assay outcomes deposited in PubChem BioAssay by several laboratories.
L major viab – reduces viability of Leishmania major promastigotes; inhibition, % at 10 µM; actives 9% (n = 200,000); resazurin fluorescence viability; in the data active means inhibition above about 50%;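 further: promastigotes grown with compound for 44 hours at 28 °C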
Diaphorase act – counter-screen for diaphorase-based assays: diaphorase activators and chemical reducers | Diaphorase/resazurin coupled assay, resorufin fluorescence, 16 min; active compounds read high; 1 = vehicle wells, 0 = NADH-free wells | activation factor at 20 µM | actives 0.005% (n = 190,000) | AID 1229;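 active means diaphorase activity raised at least twofold by the compound at 20 µM; inactive means activation factor below 2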
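Material: purified diaphorase enzyme from Clostridium kluyveri / Medium: HEPES pH 7.4 buffer with MgCl2 and Tween 20 / Schedule: enzyme reaction of 16 min at room temperature / Measured by: resorufin fluorescence, excitation 544 nm, emission 590 nm / Evaluation: rise in resorufin formation, marking diaphorase activation or chemical reduction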
Diaphorase inh – counter-screen for diaphorase-based assays: diaphorase inhibitors and chemical oxidizers; inhibition, % at 20 µM; diaphorase resazurin-to-resorufin fluorescence, NADH, 16 min; bacterial (C. kluyveri) enzyme, not human; actives 0.69% (n = 190,000);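 active means primary screen inhibition at 20 µM above a set limit, cut at about 50% in these data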
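Test system: diaphorase enzyme from Clostridium kluyveri; amount: diaphorase at 0.14 U/mL in enzyme working solution; detection: fluorescence of resorufin formed from resazurin, Ex 544/Em 590 nm; times: reaction incubation of 16 min at room temperature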
KCC2 mod – modulates chloride dependent transport by human KCC2. Q9H2X9. KCC2 cells, thallium flux FluoZin-2 fluorescence. AID 1456. actives 2.2% (n = 190,000). B-score of Tl+ flux slope (higher = more flux/activation; lower = inhibition) at 10 µM;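 active means thallium flux slope and its plate-corrected score both differing from the plate sample mean at a set confidence after two filtering rounds, in either direction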;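 further: slope of fluorescence scaled to starting intensity during 10 to 20 s after thallium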
ROMK mod – human ROMK K+ channel modulation, primary screen. B-score at 10 µM. actives 2% (n = 130,000). Tet-inducible ROMK, thallium flux fluorescence; actives lie on both sides. AID 1918. P48048;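 active means signal ratio slope over the read window, or its plate-corrected B-score, at least 3 SD from the plate mean, either direction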;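 further: B-score of the F/F0 ratio slope over 7 to 12 s after thallium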
WT yeast gro inh – growth inhibition of WT yeast, mitochondrial fusion screen. actives 2.1% (n = 190,000). inhibition, % at 10 µM. mitochondrial fusion phenotypic screen, WT strain. AID 1362; in the data active means inhibition above about 58%; tested in S. cerevisiae
Hits are given with their value; i = inactive; nt = no result given; ! = a repeat was not active. An excerpt weighted towards active compounds, which were near 12% of everything screened.

SMILES | L major viab | Diaphorase act | Diaphorase inh | KCC2 mod | ROMK mod | WT yeast gro inh
Cc1[nH][nH]c(=O)c1C(c1ccc(-c2ccccc2C(=O)O)o1)c1c(C)[nH][nH]c1=O | i | i | i | i | nt | i
C=CCc1ccccc1OCC(O)CN(C(C)C)C(C)C (configuration not stated) | 100 | i | i | i | nt | i
O=S(=O)(NCc1ccccc1F)NCc1ccccc1F | i | i | i | i | nt | i
Cc1cc(Cl)ccc1OCC(=O)NCCCn1ccnc1 | i | i | i | i | i | i
CCCCCN1C=CC(=C2C(=O)c3ccccc3C2=O)C=C1 | i | i | i | nt | nt | 58.5
CCN1CCN(C(c2ccccc2F)c2nnnn2Cc2ccc3c(c2)OCO3)CC1 (configuration not stated) | i | i | i | nt | -2.22 | i
CC1CCCCC1NC(=O)CCCn1c(=S)[nH]c2ccccc2c1=O (configuration not stated) | i | i | i | i | i | i
COc1ccccc1-n1c(-c2ccccc2)c[n+]2c1CCc1ccccc1-2 | 101 | i | i | i | i | 63!
Cc1ccccc1N1CCN(C(=O)c2ccccc2NC(=O)c2ccccc2C(=O)O)CC1 | i | i | i | nt | i | i
COc1cc(/C=C/c2nnc3c4ccccc4ncn23)cc(OC)c1OC | i | i | i | i | nt | i
O=C(NC1CCCCC1)N1CCN(CCc2ccccc2)CC1 | 60.2 | i | i | i | nt | i
CC(Oc1ccc(Cl)cc1)c1ccnc(N)n1 (configuration not stated) | i | i | i | i | i | i
O=C(Cn1c(=O)n(-c2ccc(F)cc2)c(=O)c2sccc21)NC1CCCCC1 | i | i | i | i | i | i
CC(C)Cn1c(=O)c(C(=O)N/N=C/c2cccc(F)c2)c(O)c2ccccc21 | 70 | i | i | i | i | i
CCc1ccc(OCC(=O)N/N=C(\C)c2ccc(OC(F)F)cc2)cc1 | 69 | i | i | i | i | i
CNC(=S)N/N=C(\C)c1ccc(C)c(C)c1 | i | i | i | 5.1 | nt | i
CC(=O)NC(c1ccco1)c1ccc2cccnc2c1O (configuration not stated) | 98 | i | 53 | nt | i | i
O=C(C1=C(O)C(=O)N(Cc2cccnc2)C1c1ccccn1)c1cccs1 (configuration not stated) | i | i | i | i | i | i
COc1ccc(OC(C)C(=O)NCCC2=CCCCC2)cc1 (configuration not stated) | i | i | i | i | i | i
Cc1cccc(NC(=O)c2ccc(COc3ccc(Cl)cc3Cl)o2)n1 | i | i | i | nt | i | 60
CCCCN(Cc1ccco1)C(=O)c1cc2c(=O)[nH]c3ccc(C)cc3c2s1 | i | i | 57 | nt | nt | i
COC(=O)c1ccc(Cl)c(NS(=O)(=O)c2ccc3c(c2)OCCO3)c1 | 80 | i | i | i | nt | i
Cc1cnc(NC(=O)CC2CCCC2)s1 | i | i | i | i | i | i
O=C(NCCCn1ccnc1)c1cc(-c2ccncc2)nc2ccccc12 | i | i | i | i | i | i
CC(C)(C)C1CCc2onc(C(=O)Nc3cccc(O)c3)c2C1 (configuration not stated) | i | i | i | i | i | i
SMILES | L major viab | Diaphorase act | Diaphorase inh | KCC2 mod | ROMK mod | WT yeast gro inh
CCc1c(C(=O)Nc2ccncc2)csc1C | i | i | i | nt | i | i
Cc1cccc(NC(=O)CCN2C(=O)C3C4C=CC(C4)C3C2=O)c1 (configuration not stated) | i | i | i | i | nt | i
CC(C)CNC(=O)c1cccc(NC(=O)C(C)C)c1 | i | i | i | i | i | i
O=C(c1ccc(Cn2c(=S)[nH]c3ccc(N4CCOCC4)cc3c2=O)cc1)N1CCN(c2ccc(F)cc2)CC1 | 96 | i | i | i | i | i
Fc1ccc(N2CN(Cc3cccnc3)CNC2=S)cc1 | nt | nt | nt | i | nt | nt
COc1ccc(C(C(=O)Nc2ccc(F)cc2)N(C(=O)Cn2nnc3ccccc32)C2CC2)cc1 (configuration not stated) | i | i | i | nt | nt | 68.4
CCCc1nc2oc3c(NCCN(C)C)ncnc3c2c2c1CCCC2 | 101 | i | i | i | nt | i
CCCCC(c1nnnn1CS(=O)(=O)c1ccc(C)cc1)N1CCN(C)CC1 (configuration not stated) | i | nt | nt | i | i | i
O=C1CCCCC1C(Nc1ccc(Br)cc1)c1ccccc1 (configuration not stated) | i | i | i | i | i | 65
CCNc1ccc(Br)cc(C(=O)/C=C/c2ccc(Cl)cc2)c1=O | 84 | i | i | i | i | i
COc1cc(OC)cc(C(=O)NC(=S)NNC(=O)c2cnccn2)c1 | 100 | i | 68 | i | i | i
CC(=O)N(c1ccccc1)c1nc(/C=C/C(=O)Nc2c(C)cc(C)cc2C)cs1 | i | i | i | i | nt | i
O=C(CC(SCCO)c1ccc2c(c1)OCO2)c1ccco1 (configuration not stated) | 56 | i | i | nt | nt | i
CC(C)OCC(O)CN1CCNCC1 (configuration not stated) | i | i | i | i | nt | i
Cc1ccccc1NC(=O)CSc1nc2n(n1)CCCCC2 | i | i | i | i | i | i
CCCCC(c1nnnn1CC1CCCO1)N1CCN(c2cc(Cl)ccc2C)CC1 (configuration not stated) | i | i | i | i | i | 60
COc1ccc(CNC(=O)[C@H](C)[C@@H]2C[C@@]2(C)[C@@H](NC(=O)OCc2ccccc2)c2ccccc2)cc1OC | i | i | i | i | i | 68.8
CCN(CC(=O)Nc1cccc(C(C)=O)c1)S(=O)(=O)c1ccccc1 | i | i | i | i | i | i
OCC1(CCCc2ccccc2)CCN(Cc2cc(F)ccc2F)CC1 | 83 | i | i | i | i | i
O=C(O)c1cc([N+](=O)[O-])ccc1NCCO | 56.0 | i | i | i | i | i
Cc1ccc(/C=C/C(=O)O)cc1S(=O)(=O)N(CCO)CCO | i | i | i | i | i | i
CCN(CC)C(=O)c1ccc2c(c1[N+](=O)[O-])C(=O)c1ccccc1C2=O | i | i | i | i | nt | i
Cn1nc(C(=O)Nc2cccc(C(F)(F)F)c2)ccc1=O | 99 | i | i | i | nt | i
CCOC(=O)N1CCC(Nc2c(NCCCN3CCN(C4CCCCC4)CC3)c(=O)c2=O)CC1 | i | i | i | i | i | i
CC1CCCC(C)N1C(=O)Cn1cc(C#N)c2ccccc21 (configuration not stated) | i | i | i | i | i | i
SMILES | L major viab | Diaphorase act | Diaphorase inh | KCC2 mod | ROMK mod | WT yeast gro inh
COc1cccc(OCC(O)CN2CCC(Cc3ccccc3)CC2)c1 (configuration not stated) | 95 | i | i | i | nt | i
COc1ccc(N2CCN(C(=O)COc3ccccc3)CC2)cc1 | i | i | i | nt | i | i
COc1cc(OC)nc(Oc2ccccc2C(=O)Oc2cccc(C)c2)n1 | i | i | i | i | nt | 60
Nc1ccccc1C(=O)/C=C/c1ccc2c(c1)OCO2 | 58 | i | i | i | i | i
CCOC(=O)/C(C#N)=C/c1cc2ccccc2nc1Cl | i | i | i | i | nt | i
Cc1ccc(CN2CCN(/N=C/c3ccc(Cl)c([N+](=O)[O-])c3)CC2)cc1 | 94.8 | i | i | i | i | 63.8
OCCC1CN(Cc2cnc(-c3ccccc3)s2)CCN1C1CCCC1 (configuration not stated) | 80 | i | i | i | i | i
